In ChEMBL document CHEMBL1154788, “Synthesis and antibacterial activity of some novel bis-1,2,4-triazolo[3,4-b]-1,3,4-thiadiazoles and bis-4-thiazolidinone derivatives from terephthalic dihydrazide” (2009):

Assays:
[1] = test system: Klebsiella pneumoniae; assay: Antibacterial activity against Klebsiella pneumoniae ATCC 10031 at 1 mg/ml after 24 hrs by well-diffusion method; type: functional; conditions: ATCC 10031, 24 h, read-out: DIZ
[2] = test system: Bacillus cereus; assay: Antibacterial activity against Bacillus cereus ATTC 10702 at 1 mg/ml after 24 hrs by well-diffusion method; type: functional; conditions: ATTC 10702, 24 h, read-out: DIZ
How it was run: (§1)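 Agar well diffusion. About 1 cm3 of a 24 h infusion-broth culture (10^6 cfu cm-3) was mixed in plates with 15 cm3 molten nutrient agar held at 45°C. Once the agar set, 6 mm wells were punched and filled with compound solution (1 mg ml-1 in DMSO). Plates were incubated 24 h at 37°C, and the inhibition-zone diameter was measured. Ciprofloxacin and sulphamethoxazole were the standards.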

[3] = test system: Salmonella typhimurium; assay: Antibacterial activity against Salmonella Typhimurium ATTC 23564 at 1 mg/ml after 24 hrs by well-diffusion method; type: functional, Salmonella enterica subsp. enterica serovar Typhimurium; conditions: Salmonella enterica, ATTC 23564, 24 h; read-out: DIZ
[4] = test system: Escherichia coli; assay: Antibacterial activity against Escherichia coli ATTC 25922 at 1 mg/ml after 24 hrs by well-diffusion method; type: functional; conditions: ATTC 25922, 24 h, read-out: DIZ; how it was run: as §1

SMILES	zone of inhibition at 1000 µg/mL [1]	zone of inhibition at 1000 µg/mL [2]	zone of inhibition at 1000 µg/mL [3]	zone of inhibition at 1000 µg/mL [4]
O=C(N/N=C/c1ccccc1)c1ccc(C(=O)N/N=C/c2ccccc2)cc1	5 mm	4 mm	4 mm	6 mm
O=C(NN1C(=O)CSC1c1ccccc1)c1ccc(C(=O)NN2C(=O)CSC2c2ccccc2)cc1 (stereo not given)	6 mm	8 mm	7 mm	8 mm
c1ccc(-c2nnc(-c3ccc(-c4nnc(-c5ccccc5)o4)cc3)o2)cc1	7 mm	8 mm	7 mm	8 mm
COc1ccc(/C=N/NC(=O)c2ccc(C(=O)N/N=C/c3ccc(OC)cc3)cc2)cc1	6 mm	6 mm	4 mm	6 mm
O=[N+]([O-])c1ccc(-c2nn3c(-c4ccc(-c5nnc6sc(-c7ccc([N+](=O)[O-])cc7)nn56)cc4)nnc3s2)cc1	5 mm	5 mm	5 mm	5 mm
O=C(N/N=C/c1ccccc1Br)c1ccc(C(=O)N/N=C/c2ccccc2Br)cc1	5 mm	5 mm	6 mm	6 mm
O=C(N/N=C/c1ccccc1Cl)c1ccc(C(=O)N/N=C/c2ccccc2Cl)cc1	6 mm	8 mm	7 mm	5 mm
O=C(NN1C(=O)CSC1c1ccccc1Br)c1ccc(C(=O)NN2C(=O)CSC2c2ccccc2Br)cc1 (stereo not given)	7 mm	7 mm	6 mm	7 mm
Clc1ccc(-c2nnc(-c3ccc(-c4nnc(-c5ccc(Cl)cc5)o4)cc3)o2)cc1	4 mm	8 mm	6 mm	8 mm
O=C(N/N=C/c1ccc(O)cc1)c1ccc(C(=O)N/N=C/c2ccc(O)cc2)cc1	5 mm	6 mm	5 mm	5 mm
Nn1c(S)nnc1-c1ccc(-c2nnc(S)n2N)cc1	6 mm	5 mm	6 mm	7 mm
Clc1ccccc1-c1nn2c(-c3ccc(-c4nnc5sc(-c6ccccc6Cl)nn45)cc3)nnc2s1	6 mm	7 mm	6 mm	6 mm
Oc1ccc(-c2nnc(-c3ccc(-c4nnc(-c5ccc(O)cc5)o4)cc3)o2)cc1	6 mm	5 mm	4 mm	6 mm
COc1ccc(-c2nnc(-c3ccc(-c4nnc(-c5ccc(OC)cc5)o4)cc3)o2)cc1	5 mm	6 mm	4 mm	7 mm
O=C(NN1C(=O)CSC1c1ccccc1Cl)c1ccc(C(=O)NN2C(=O)CSC2c2ccccc2Cl)cc1 (stereo not given)	6 mm	6 mm	6 mm	7 mm
Nc1ccc(-c2nnc(-c3ccc(-c4nnc(-c5ccc(N)cc5)o4)cc3)o2)cc1	5 mm	6 mm	5 mm	6 mm
O=[N+]([O-])c1ccc(-c2nnc(-c3ccc(-c4nnc(-c5ccc([N+](=O)[O-])cc5)o4)cc3)o2)cc1	8 mm	9 mm	8 mm	9 mm
O=C(O)c1cn(C2CC2)c2cc(N3CCNCC3)c(F)cc2c1=O [CIPROFLOXACIN]	21 mm	18 mm	23 mm	–
Cc1cc(NS(=O)(=O)c2ccc(N)cc2)no1 [SULFAMETHOXAZOLE]	10 mm	10 mm	11 mm	12 mm
